Data taken from PMC12855199 (Scientific Reports, 2025).

What was measured:
[1] = MTT cytotoxicity testing on Caco-2; type: cell-based, human; conditions: human, Caco-2 cells
How it was run: (§1)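 Cells seeded at 20,000/well in MEM with 10% FBS, grown 24 h at 37 °C under 5% CO₂. Medium then replaced by test compound at final 10–100,000 ng/mL in MEM with 0.5% DMSO, 24 h. MTT added for 4 h; formazan dissolved in 4 mM HCl/0.1% NP-40 in isopropanol. Absorbance read at 590 nm, reference 620 nm. Viability relative to untreated; CC50 by nonlinear regression; three independent replicates.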

C. elegans N2 strain = experiment: In vitro nematocidal; set-up: species or system Caenorhabditis elegans
How it was run: (§2)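 C. elegans strains kept on NGM with E. coli. L1 obtained by bleaching and hatching eggs on unseeded NGM at 20 °C (~24 h). Thirty L1 per well, in triplicate, exposed in M9 to test compound at final 10–100,000 ng/mL with 0.5% DMSO, 72 h, 20 °C. Controls: DMSO, albendazole, ivermectin. Motility scored visually by inverted microscope; no movement = dead. EC50 by nonlinear regression; three independent replicates.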

C. elegans JD608 strain = experiment: In vitro nematocidal; conditions: Caenorhabditis elegans, 72 h
How it was run: as §2

[2] = MTT cytotoxicity testing on HepG2; type: cell-based, human; conditions: human, HepG2 cells
How it was run: as §1

C. elegans CB347 strain = experiment: In vitro nematocidal; set-up: species or system Caenorhabditis elegans
How it was run: as §2

[3] = system: T. spiralis muscle-stage larvae (L1); experiment: In vitro nematocidal; set-up: species or system Trichinella spiralis
How it was run: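 Female ICR mice (8 weeks old) were infected orally with 100 larvae. Muscle larvae were recovered at day 60 by 0.7% pepsin/0.7% HCl digestion and kept in RPMI with 10% FCS and penicillin/streptomycin. Thirty larvae per well, in triplicate, with test compound at final 10–100,000 ng/mL and 0.5% DMSO, 72 h, 37 °C. Controls: DMSO, albendazole, ivermectin. EC50 by nonlinear regression; three independent replicates.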

Caco-2 cells = experiment: MTT cytotoxicity testing on Caco-2; type: cell-based, human; conditions: Caco-2, 24 h exposure, MTT; mean ± S.E.
How it was run: as §1

HepG2 cells = experiment: MTT cytotoxicity testing on HepG2; type: cell-based, human; conditions: HepG2, 24 h exposure, MTT; mean ± S.E.
How it was run: as §1

[4] = no reference given; cited from earlier work
[5] = system: T. spiralis muscle larvae; set-up: species or system Trichinella spiralis
How it was run: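 Muscle larvae were exposed to one concentration of test compound or to 0.5% DMSO. Extraction: cold methanol twice, then water, with freeze–thaw cycles and centrifugation at 4 °C; pooled extracts dried. Separation on C18 at 40 °C, 0.3 mL/min, formic acid water/acetonitrile gradient. Q-TOF ESI±, IDA with survey scan m/z 100–1000; pooled QCs. Processed in MS-DIAL and MetaboAnalyst; 3 biological × 2 technical replicates.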

[6] = T. spiralis metabolite, quercetin at EC50 vs DMSO
[7] = T. spiralis, quercetin at EC50 vs DMSO control

C[C@@H]1O[C@@H](O[C@H]2[C@H](Oc3cc(O)c4c(c3)O[C@H](c3ccc(O)cc3)CC4=O)O[C@H](CO)[C@@H](O)[C@@H]2O)[C@H](O)[C@H](O)[C@H]1O [Naringin, naringin]
CC50 at 24 h [1]: 249 ± 65.3 µM | EC50 (C. elegans N2 strain; Caenorhabditis elegans, 72 h): > 1000 µM | EC50 (C. elegans JD608 strain): > 1000 µM | CC50 at 24 h [2]: > 1000 µM | EC50 (C. elegans CB347 strain; Caenorhabditis elegans, 72 h): > 1000 µM

O=c1cc(-c2ccc(O)cc2)oc2cc(O)cc(O)c12 [Apigenin, apigenin]
EC50 ([3]; Trichinella spiralis, 72 h): > 1000 µM | CC50 at 24 h [1]: > 1000 µM | EC50 (C. elegans N2 strain; Caenorhabditis elegans, 72 h): 218 ± 11.2 µM | EC50 (C. elegans JD608 strain): 51.3 ± 1.46 µM | CC50 at 24 h [2]: 53.3 ± 4.52 µM | EC50 (C. elegans CB347 strain; Caenorhabditis elegans, 72 h): 55.8 ± 4.89 µM

CC[C@H](C)[C@H]1O[C@]2(CC[C@@H]1C)C[C@@H]1C[C@@H](C/C=C(\C)[C@@H](O[C@H]3C[C@H](OC)[C@@H](O[C@H]4C[C@H](OC)[C@@H](O)[C@H](C)O4)[C@H](C)O3)[C@@H](C)/C=C/C=C3\CO[C@@H]4[C@H](O)C(C)=C[C@@H](C(=O)O1)[C@]34O)O2 [IVM, ivermectin, reference compound]
EC50 ([3]; T. spiralis muscle-stage larvae, 72 h at 37 °C, motility, mean ± S.E.): 107 ± 7.89 µM | CC50 (Caco-2 cells): 20 ± 5.28 µM | EC50 (C. elegans N2 strain; C. elegans N2 (wild type), L1, 72 h at 20 °C, motility, mean ± S.E.): 17.7 ± 1.85 µM | CC50 (HepG2 cells): 14.9 ± 1.39 µM | EC50 (C. elegans CB347 strain; C. elegans CB347 (albendazole-resistant), L1, 72 h at 20 °C, motility, mean ± S.E.): 15.4 ± 6.07 µM

O=c1c(O)c(-c2ccc(O)c(O)c2)oc2cc(O)cc(O)c12 [Quercetin, quercetin]
Oral bioavailability [4]: < 5% | Log2 (FC) 1-Heptadecanoyl-sn-glycero-3-phosphocholine [5, 6]: -1.6835 | Log2 (FC) 3-Phosphoglyceric Acid [5, 6]: -1.0514 | Log2 (FC) 7alpha-Hydroxy-4-cholesten-3-one [5, 6]: 2.1364 | Log2 (FC) Arachidonic acid [5, 6]: -1.1472 | Log2 (FC) Coenzyme q6 [5, 6]: 1.8385 | Log2 (FC) Deoxyguanosine [5, 6]: -2.4539 | Log2 (FC) Inosine [5, 6]: -2.6373 | Log2 (FC) LacCer(d18:1/16:0) [5, 6]: 2.6728 | Log2 (FC) Lignoceric acid [5, 6]: 4.0956 | Log2 (FC) Linoleic acid [5, 6]: 2.1922 | Log2 (FC) Linolenic acid [5, 6]: 2.7081 | Log2 (FC) LysoPC(0:0/18:0) [5, 6]: -1.4886 | Log2 (FC) LysoPE(0:0/16:0) [5, 6]: -1.8636 | Log2 (FC) LysoPE(0:0/18:2(9Z,12Z)) [5, 6]: -1.4991 | Log2 (FC) Menaquinone 4 [5, 6]: 2.2163 | Log2 (FC) N-Acetyl-D-Galactosamine [5, 6]: 4.5233 | Log2 (FC) PC(P-18:1(9Z)/P-16:0) [5, 6]: 2.1307 | Log2 (FC) Phosphatidylethanolamine [5, 6]: -1.0876 | Log2 (FC) Tetradecanoylcarnitine [5, 6]: -2.0664 | Log2 (FC) Vitamin K1 [5, 6]: 1.8127 | Down-regulated features [5, 7]: 68 | Up-regulated features [5, 7]: Around 204 | EC50 ([3]; Trichinella spiralis, 72 h): 147 ± 28.2 µM | CC50 at 24 h [1]: > 1000 µM | EC50 (C. elegans N2 strain; Caenorhabditis elegans, 72 h): 80.5 ± 20.3 µM | EC50 (C. elegans JD608 strain): 45.3 ± 4.92 µM | CC50 at 24 h [2]: > 1000 µM | EC50 (C. elegans CB347 strain; Caenorhabditis elegans, 72 h): 76.2 ± 7.4 µM

CCCSc1ccc2nc(NC(=O)OC)[nH]c2c1 [ABZ, albendazole, reference compound]
EC50 ([3]; Trichinella spiralis, 72 h): 129 ± 34.1 µM | CC50 at 24 h [1]: > 1000 µM | EC50 (C. elegans N2 strain; Caenorhabditis elegans, 72 h): 672 ± 73 µM | EC50 (C. elegans JD608 strain): 788 ± 22.6 µM | CC50 at 24 h [2]: > 1000 µM | EC50 (C. elegans CB347 strain; Caenorhabditis elegans, 72 h): > 1000 µM

COc1ccc(-c2cc(=O)c3c(OC)c(OC)c(OC)c(OC)c3o2)cc1 [Tangeretin, tangeretin]
CC50 at 24 h [1]: 531 ± 70.3 µM | EC50 (C. elegans N2 strain; Caenorhabditis elegans, 72 h): > 1000 µM | EC50 (C. elegans JD608 strain): 43.1 ± 11.2 µM | CC50 at 24 h [2]: 251 ± 35 µM | EC50 (C. elegans CB347 strain; Caenorhabditis elegans, 72 h): > 1000 µM

COc1ccc([C@@H]2CC(=O)c3c(O)cc(O)cc3O2)cc1O [Hesperetin, hesperetin]
CC50 at 24 h [1]: 56.3 ± 6.18 µM | EC50 (C. elegans N2 strain; Caenorhabditis elegans, 72 h): 283 ± 23.9 µM | EC50 (C. elegans JD608 strain): 51.7 ± 2.92 µM | CC50 at 24 h [2]: > 1000 µM | EC50 (C. elegans CB347 strain; Caenorhabditis elegans, 72 h): > 1000 µM
